For orientation: pIC50 means the IC50 on a negative log10 scale, so that one unit is a factor of ten. The CC50 is the concentration giving 50% cytotoxicity.

pIC50: −log10 of the molar value.

Data set [1] deals with Human immunodeficiency virus 1. The data set is described as follows: Potency index, ratio of IC50 for bevirimat to IC50 for test compound for antiviral activity against HIV-1 NL4-3 infected in human MT4 cells assessed as reduction in p24 gag protein incubated for 4 days by ELISA. It counts as functional. As to conditions: time 4 day. In a few lines: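 MT-4 cells infected with HIV-1 NL4-3 at MOI 0.01 and cultured with the test compounds. Bevirimat was run in parallel as the reference control. Supernatant p24 was measured on day 4 post-infection by antigen-capture ELISA. IC50 is the concentration that inhibits NL4-3 replication by 50%. The index is the bevirimat IC50 divided by the test-compound IC50.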

Data set [2] relates to Human immunodeficiency virus 1. Briefly: Antiviral activity against HIV-1 NL4-3 infected in human MT4 cells assessed as reduction in p24 gag protein incubated for 4 days by ELISA. Format: functional, organism-based. As to conditions: Human immunodeficiency virus 1, NL4-3, MT4, 96 h; for pIC50: read-out: IC50; for IC50: read-out: pIC50 (converted). The essentials: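 MT-4 cells infected with HIV-1 NL4-3 at MOI 0.01, serial compound concentrations, in 96-well format. Supernatant p24 antigen measured by capture ELISA on day 4 post-infection. IC50 is the concentration that inhibits NL4-3 replication by 50%. Bevirimat run in parallel as the reference.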

The test system of another data set is MT4. Briefly: Cytotoxicity against human MT4 cells assessed as reduction in cell viability incubated for 2 days by CytoTox-Glo cytotoxicity assay. Format: cell-based. As to conditions: mt4, 48 h, time 2 day. In a few lines: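 Mock-infected MT-4 cells cultured 2 days with a range of compound concentrations. Viability measured by CytoTox-Glo, following the kit protocol, as percent viable cells. CC50 is the concentration giving a 50% reduction in cell viability.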

With `C=C(C)[C@@H]1CC[C@]2(C(=O)N3CCN(C(=O)/C=C/c4ccc(O)c(OC)c4)CC3)CC[C@]3(C)[C@H](CC[C@@H]4[C@@]5(C)CC[C@H](OC(=O)CC(C)(C)C(=O)O)C(C)(C)[C@@H]5CC[C@]43C)[C@@H]12`, the “Ratio IC50” value in data set [1] is recorded as 2. For the same compound, in data set [2], the negative logarithm of the IC50 (pIC50) was 7.74 and the IC50 was 18.2 nM. Moreover, the CC50 in the data set with MT4 was more than 2000 nM.

In the case of `C=C(C)[C@@H]1CC[C@]2(C(=O)N3CCN(C(=O)/C=C/c4ccc(O)c(O)c4)CC3)CC[C@]3(C)[C@H](CC[C@@H]4[C@@]5(C)CC[C@H](OC(=O)CC(C)(C)C(=O)O)C(C)(C)[C@@H]5CC[C@]43C)[C@@H]12`, the “Ratio IC50” value in data set [1] was 2. Moreover, the CC50 with MT4 was more than 2000 nM.

Consider `C=C(C)[C@@H]1CC[C@]2(C(=O)N3CCN(C(=O)/C=C/c4ccc(OCOC)c(OC)c4)CC3)CC[C@]3(C)[C@H](CC[C@@H]4[C@@]5(C)CC[C@H](OC(=O)CC(C)(C)C(=O)O)C(C)(C)[C@@H]5CC[C@]43C)[C@@H]12`, for which the “Ratio IC50” value in data set [1] is given as 2. In data set [2], the negative-log IC50 (pIC50) is 7.60 and the IC50 was 25.1 nM. Moreover, the cytotoxic concentration (CC50) in the data set with MT4 was more than 2000 nM.

As for `C=C(C)[C@@H]1CC[C@]2(C(=O)N3CCN(C(=O)/C=C/c4ccccc4OC)CC3)CC[C@]3(C)[C@H](CC[C@@H]4[C@@]5(C)CC[C@H](OC(=O)CC(C)(C)C(=O)O)C(C)(C)[C@@H]5CC[C@]43C)[C@@H]12`, in data set [2], the pIC50 is 6.77 and the IC50 was 170 nM. For the same compound, the CC50 in the data set with MT4 is more than 2000 nM.

Take `C=C(C)[C@@H]1CC[C@]2(C(=O)N3CCN(C(=O)CCC(=O)Nc4nccs4)CC3)CC[C@]3(C)[C@H](CC[C@@H]4[C@@]5(C)CC[C@H](OC(=O)CC(C)(C)C(=O)O)C(C)(C)[C@@H]5CC[C@]43C)[C@@H]12`: in data set [2], the pIC50 was 7.40 and the IC50 is 39.8 nM. For the same compound, the CC50 with MT4 is more than 2000 nM.

In the case of `C=C(C)[C@@H]1CC[C@]2(C(=O)N3CCN(C(=O)/C=C/c4ccc(OC)c(Cl)c4)CC3)CC[C@]3(C)[C@H](CC[C@@H]4[C@@]5(C)CC[C@H](OC(=O)CC(C)(C)C(=O)O)C(C)(C)[C@@H]5CC[C@]43C)[C@@H]12`, in data set [2], the pIC50 is 6.89 and the IC50 is 129 nM. For the same compound, the CC50 in the data set with MT4 was more than 2000 nM.

Turning to `C=C(C)[C@@H]1CC[C@]2(C(=O)N3CCN(C(=O)/C=C/c4ccc(OCc5cccc([N+](=O)[O-])c5)c(OC)c4)CC3)CC[C@]3(C)[C@H](CC[C@@H]4[C@@]5(C)CC[C@H](OC(=O)CC(C)(C)C(=O)O)C(C)(C)[C@@H]5CC[C@]43C)[C@@H]12`, in data set [2], the pIC50 was 6.12 and the IC50 was 759 nM. Besides, the half-maximal cytotoxic concentration (CC50) with MT4 is more than 2000 nM.

Consider `C=C(C)[C@@H]1CC[C@]2(C(=O)NCCCNC(=O)/C=C/c3ccc4c(c3)OCO4)CC[C@]3(C)[C@H](CC[C@@H]4[C@@]5(C)CC[C@H](OC(=O)CC(C)(C)C(=O)O)C(C)(C)[C@@H]5CC[C@]43C)[C@@H]12`, for which, in data set [2], the pIC50 is 7.77 and the IC50 is 17 nM. In the data set with MT4, the CC50 was more than 2000 nM.

On to `C=C(C)[C@@H]1CC[C@]2(C(=O)N3CCN(C(=O)/C=C/c4ccc5[nH]ccc5c4)CC3)CC[C@]3(C)[C@H](CC[C@@H]4[C@@]5(C)CC[C@H](OC(=O)CC(C)(C)C(=O)O)C(C)(C)[C@@H]5CC[C@]43C)[C@@H]12`, for which, in data set [2], the pIC50 was 7.30 and the IC50 was 50.1 nM. The CC50 in the data set on MT4 was more than 2000 nM.

Consider `C=C(C)[C@@H]1CC[C@]2(C(=O)N3CCN(C(=O)/C=C/c4cccc(OCOC)c4)CC3)CC[C@]3(C)[C@H](CC[C@@H]4[C@@]5(C)CC[C@H](OC(=O)CC(C)(C)C(=O)O)C(C)(C)[C@@H]5CC[C@]43C)[C@@H]12`, for which, in data set [2], the pIC50 is 7.05 and the IC50 was 89.1 nM. For the same compound, the CC50 in the data set on MT4 is more than 2000 nM.

For `C=C(C)[C@@H]1CC[C@]2(C(=O)N3CCN(C(=O)/C=C/c4ccc5c(c4)OCO5)CC3)CC[C@]3(C)[C@H](CC[C@@H]4[C@@]5(C)CC[C@H](OC(=O)CC(C)(C)C(=O)O)C(C)(C)[C@@H]5CC[C@]43C)[C@@H]12`, the “Ratio IC50” value in data set [1] is on record as 2. Further, the CC50 in the data set with MT4 was more than 2000 nM.

With `C=C(C)[C@@H]1CC[C@]2(C(=O)N3CCN(C(=O)/C(C)=C/c4ccc5c(c4)OCO5)CC3)CC[C@]3(C)[C@H](CC[C@@H]4[C@@]5(C)CC[C@H](OC(=O)CC(C)(C)C(=O)O)C(C)(C)[C@@H]5CC[C@]43C)[C@@H]12`, in data set [2], the pIC50 was 7.24 and the IC50 is 57.5 nM. In addition, in the data set with MT4, the CC50 is more than 2000 nM.

Take `C=C(C)[C@@H]1CC[C@]2(C(=O)N3CCNCC3)CC[C@]3(C)[C@H](CC[C@@H]4[C@@]5(C)CC[C@H](Oc6ccc(O)c(O)c6)C(C)(C)[C@@H]5CC[C@]43C)[C@@H]12`: in data set [2], the pIC50 is 6.31 and the IC50 was 490 nM. Further, in the data set with MT4, the CC50 is more than 2000 nM.

As for `C=C(C)[C@@H]1CC[C@]2(C(=O)N3CCN(C(=O)/C=C/c4cccc(C(F)(F)F)c4)CC3)CC[C@]3(C)[C@H](CC[C@@H]4[C@@]5(C)CC[C@H](OC(=O)CC(C)(C)C(=O)O)C(C)(C)[C@@H]5CC[C@]43C)[C@@H]12`, in data set [2], the pIC50 was 6.25 and the IC50 was 562 nM. Also, the CC50 in the data set on MT4 was more than 2000 nM.

For `C=C(C)[C@@H]1CC[C@]2(C(=O)N3CCN(C(=O)/C=C/c4ccc5occc5c4)CC3)CC[C@]3(C)[C@H](CC[C@@H]4[C@@]5(C)CC[C@H](OC(=O)CC(C)(C)C(=O)O)C(C)(C)[C@@H]5CC[C@]43C)[C@@H]12`, in data set [2], the pIC50 was 6.82 and the IC50 was 151 nM. Also, the cytotoxic concentration (CC50) with MT4 was more than 2000 nM.

With `C=C(C)[C@@H]1CC[C@]2(C(=O)OCCCN3CCN(c4cc(NCc5ccccc5)ncn4)CC3)CC[C@]3(C)[C@H](CC[C@@H]4[C@@]5(C)CC[C@H](OC(=O)CC(C)(C)C(=O)O)C(C)(C)[C@@H]5CC[C@]43C)[C@@H]12`, the pIC50 in data set [2] is 6.37. Further, the CC50 with MT4 is more than 2000 nM.

Turning to `C=C(C)[C@@H]1CC[C@]2(C(=O)N3CCN(C(=O)/C=C/c4c[nH]c5ccccc45)CC3)CC[C@]3(C)[C@H](CC[C@@H]4[C@@]5(C)CC[C@H](OC(=O)CC(C)(C)C(=O)O)C(C)(C)[C@@H]5CC[C@]43C)[C@@H]12`, in data set [2], the pIC50 was 7.16 and the IC50 is 69.2 nM. In addition, the 50% cytotoxic concentration (CC50) in the data set with MT4 is more than 2000 nM.

For the compound `C=C(C)[C@@H]1CC[C@]2(C(=O)N3CCN(C(=O)/C=C/c4cccc(O)c4)CC3)CC[C@]3(C)[C@H](CC[C@@H]4[C@@]5(C)CC[C@H](OC(=O)CC(C)(C)C(=O)O)C(C)(C)[C@@H]5CC[C@]43C)[C@@H]12`, in data set [2], the pIC50 was 7.28 and the IC50 was 52.5 nM. Moreover, the CC50 in the data set on MT4 is more than 2000 nM.

On to `C=C(C)[C@@H]1CC[C@]2(C(=O)N3CCN(C(=O)/C=C/c4csc5ccccc45)CC3)CC[C@]3(C)[C@H](CC[C@@H]4[C@@]5(C)CC[C@H](OC(=O)CC(C)(C)C(=O)O)C(C)(C)[C@@H]5CC[C@]43C)[C@@H]12`, for which, in data set [2], the pIC50 is 6.74 and the IC50 is 182 nM. In the data set on MT4, the CC50 is more than 2000 nM.

In the case of `C=C(C)[C@@H]1CC[C@]2(C(=O)N3CCN(C(=O)/C=C/c4ccc(OCOC)c(OCc5cccc(Cl)c5)c4)CC3)CC[C@]3(C)[C@H](CC[C@@H]4[C@@]5(C)CC[C@H](OC(=O)CC(C)(C)C(=O)O)C(C)(C)[C@@H]5CC[C@]43C)[C@@H]12`, the pIC50 in data set [2] was 6.34. The CC50 in the data set on MT4 is more than 2000 nM.

Regarding `C=C(C)[C@@H]1CC[C@]2(C(=O)N3CCN(C(=O)/C=C/c4cn(C)c5ccccc45)CC3)CC[C@]3(C)[C@H](CC[C@@H]4[C@@]5(C)CC[C@H](OC(=O)CC(C)(C)C(=O)O)C(C)(C)[C@@H]5CC[C@]43C)[C@@H]12`, in data set [2], the negative logarithm of the IC50 (pIC50) is 6.85 and the IC50 is 141 nM. Besides, in the data set with MT4, the CC50 is more than 2000 nM.

Values taken from ChEMBL document CHEMBL4732243, “Design, synthesis, and structure activity relationship analysis of new betulinic acid derivatives as potent HIV inhibitors” (Eur J Med Chem, 2021).
